Test results: ChEMBL document CHEMBL1145427, “Quick assembly of 1,4-diphenyltriazoles as probes targeting beta-amyloid aggregates in Alzheimer's disease” (J Med Chem, 2007)

Key:
[1] = Displacement of [125I]IMPY from beta amyloid protein plaques in Alzheimer's disease patient brain; design: species or system Homo sapiens
How it was run: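 Competition binding to pooled gray-matter homogenates from four AD brains (approximately 100 mg wet tissue/mL in PBS pH 7.4; 20–50 μg per tube). [125I]2 at 0.04–0.06 nM; inhibitors 10^-5–10^-10 M in PBS with 0.1% BSA; final volume 1 mL. Nonspecific binding with 600 nM 2. Incubated 37 °C, 2 h; GF/B filtration, gamma counting. Ki from nonlinear regression.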

[2] = tested on: Heart; assay: Biodistribution in ICR mouse heart at 5 to 10 uCi, iv after 2 mins; format: ADME, organism-based; settings: in vivo
How it was run: (§1)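 Male ICR mice (22–25 g) under isoflurane anesthesia; [125I] or [18F] tracer (5–10 μCi) in 0.15 mL of 0.1% bovine serum albumin solution injected into the tail vein. Groups of n = 3 per time point, killed by cervical dislocation. Organs removed, weighed and gamma-counted against diluted aliquots of injected dose, giving % dose/organ and % ID/g. Total blood activity assumed as 7% of body weight.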

[3] = tested on: Spleen; assay: Biodistribution in ICR mouse spleen at 5 to 10 uCi, iv after 2 mins; format: ADME, organism-based; settings: in vivo; how it was run: as §1
[4] = tested on: Thyroid gland; assay: Biodistribution in ICR mouse thyroid at 5 to 10 uCi, iv after 1 hr; format: ADME, organism-based; settings: in vivo; how it was run: as §1
[5] = tested on: Spleen; assay: Biodistribution in ICR mouse spleen at 5 to 10 uCi, iv after 30 mins; format: ADME, organism-based; settings: in vivo, 0.5 h; how it was run: as §1
[6] = tested on: Heart; assay: Biodistribution in ICR mouse heart at 5 to 10 uCi, iv after 1 hr; format: ADME, organism-based; settings: in vivo; how it was run: as §1
[7] = tested on: Zone of skin; assay: Biodistribution in ICR mouse skin at 5 to 10 uCi, iv after 2 hrs; format: ADME, organism-based; settings: in vivo; how it was run: as §1
[8] = tested on: Heart; assay: Biodistribution in ICR mouse heart at 5 to 10 uCi, iv after 30 mins; format: ADME, organism-based; settings: in vivo, 0.5 h; how it was run: as §1
[9] = tested on: Thyroid gland; assay: Biodistribution in ICR mouse thyroid at 5 to 10 uCi, iv after 30 mins; format: ADME, organism-based; settings: in vivo, 0.5 h; how it was run: as §1
[10] = tested on: Liver; assay: Biodistribution in ICR mouse liver at 5 to 10 uCi, iv after 1 hr; format: ADME, organism-based; settings: in vivo; how it was run: as §1
[11] = tested on: Brain; assay: Biodistribution in ICR mouse brain at 5 to 10 uCi, iv after 2 mins; format: ADME, organism-based; settings: in vivo; how it was run: as §1
[12] = tested on: Thyroid gland; assay: Biodistribution in ICR mouse thyroid at 5 to 10 uCi, iv after 2 mins; format: ADME, organism-based; settings: in vivo; how it was run: as §1
[13] = tested on: Lung; assay: Biodistribution in ICR mouse lung at 5 to 10 uCi, iv after 2 mins; format: ADME, organism-based; settings: in vivo; how it was run: as §1
[14] = tested on: Heart; assay: Biodistribution in ICR mouse heart at 5 to 10 uCi, iv after 2 hrs; format: ADME, organism-based; settings: in vivo; how it was run: as §1
[15] = tested on: Lung; assay: Biodistribution in ICR mouse lung at 5 to 10 uCi, iv after 1 hr; format: ADME, organism-based; settings: in vivo; how it was run: as §1
[16] = tested on: Kidney; assay: Biodistribution in ICR mouse kidney at 5 to 10 uCi, iv after 2 hrs; format: ADME, organism-based; settings: in vivo; how it was run: as §1
[17] = tested on: Blood; assay: Biodistribution in ICR mouse blood at 5 to 10 uCi, iv after 30 mins; format: ADME, organism-based; settings: in vivo, 0.5 h; how it was run: as §1
[18] = tested on: Muscle tissue; assay: Biodistribution in ICR mouse muscle at 5 to 10 uCi, iv after 2 mins; format: ADME, organism-based; settings: in vivo; how it was run: as §1
[19] = tested on: Liver; assay: Biodistribution in ICR mouse liver at 5 to 10 uCi, iv after 2 mins; format: ADME, organism-based; settings: in vivo; how it was run: as §1
[20] = tested on: Lung; assay: Biodistribution in ICR mouse lung at 5 to 10 uCi, iv after 2 hrs; format: ADME, organism-based; settings: in vivo; how it was run: as §1
[21] = tested on: Muscle tissue; assay: Biodistribution in ICR mouse muscle at 5 to 10 uCi, iv after 30 mins; format: ADME, organism-based; settings: in vivo, 0.5 h; how it was run: as §1
[22] = tested on: Kidney; assay: Biodistribution in ICR mouse kidney at 5 to 10 uCi, iv after 1 hr; format: ADME, organism-based; settings: in vivo; how it was run: as §1
[23] = tested on: Zone of skin; assay: Biodistribution in ICR mouse skin at 5 to 10 uCi, iv after 2 mins; format: ADME, organism-based; settings: in vivo; how it was run: as §1
[24] = Partition coefficient, log P of the compound; format: physicochemical; settings: octanol/water
How it was run: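 [125I] or [18F] tracer mixed with 3 g each of 1-octanol and 0.1 M phosphate buffer pH 7.4. Vortexed 3 min at room temperature, then centrifuged 5 min. Two 0.5 g samples from each layer counted; PC is the ratio of cpm/g in octanol to cpm/g in buffer. The octanol layer was repartitioned until values were consistent.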

[25] = tested on: Lung; assay: Biodistribution in ICR mouse lung at 5 to 10 uCi, iv after 30 mins; format: ADME, organism-based; settings: in vivo, 0.5 h; how it was run: as §1
[26] = tested on: Kidney; assay: Biodistribution in ICR mouse kidney at 5 to 10 uCi, iv after 30 mins; format: ADME, organism-based; settings: in vivo, 0.5 h; how it was run: as §1
[27] = tested on: Spleen; assay: Biodistribution in ICR mouse spleen at 5 to 10 uCi, iv after 1 hr; format: ADME, organism-based; settings: in vivo; how it was run: as §1
[28] = tested on: Blood; assay: Biodistribution in ICR mouse blood at 5 to 10 uCi, iv after 2 mins; format: ADME, organism-based; settings: in vivo; how it was run: as §1
[29] = tested on: Brain; assay: Biodistribution in ICR mouse brain at 5 to 10 uCi, iv after 1 hr; format: ADME, organism-based; settings: in vivo; how it was run: as §1
[30] = tested on: Blood; assay: Biodistribution in ICR mouse blood at 5 to 10 uCi, iv after 1 hr; format: ADME, organism-based; settings: in vivo; how it was run: as §1
[31] = tested on: Thyroid gland; assay: Biodistribution in ICR mouse thyroid at 5 to 10 uCi, iv after 2 hrs; format: ADME, organism-based; settings: in vivo; how it was run: as §1
[32] = tested on: Liver; assay: Biodistribution in ICR mouse liver at 5 to 10 uCi, iv after 2 hrs; format: ADME, organism-based; settings: in vivo; how it was run: as §1
[33] = tested on: Kidney; assay: Biodistribution in ICR mouse kidney at 5 to 10 uCi, iv after 2 mins; format: ADME, organism-based; settings: in vivo; how it was run: as §1
[34] = tested on: Spleen; assay: Biodistribution in ICR mouse spleen at 5 to 10 uCi, iv after 2 hrs; format: ADME, organism-based; settings: in vivo; how it was run: as §1
[35] = tested on: Liver; assay: Biodistribution in ICR mouse liver at 5 to 10 uCi, iv after 30 mins; format: ADME, organism-based; settings: in vivo, 0.5 h; how it was run: as §1
[36] = tested on: Blood; assay: Biodistribution in ICR mouse blood at 5 to 10 uCi, iv after 2 hrs; format: ADME, organism-based; settings: in vivo; how it was run: as §1
[37] = tested on: Brain; assay: Biodistribution in ICR mouse brain at 5 to 10 uCi, iv after 2 hrs; format: ADME, organism-based; settings: in vivo; how it was run: as §1
[38] = tested on: Muscle tissue; assay: Biodistribution in ICR mouse muscle at 5 to 10 uCi, iv after 1 hr; format: ADME, organism-based; settings: in vivo; how it was run: as §1
[39] = tested on: Zone of skin; assay: Biodistribution in ICR mouse skin at 5 to 10 uCi, iv after 30 mins; format: ADME, organism-based; settings: in vivo, 0.5 h; how it was run: as §1
[40] = tested on: Muscle tissue; assay: Biodistribution in ICR mouse muscle at 5 to 10 uCi, iv after 2 hrs; format: ADME, organism-based; settings: in vivo; how it was run: as §1
[41] = tested on: Brain; assay: Biodistribution in ICR mouse brain at 5 to 10 uCi, iv after 30 mins; format: ADME, organism-based; settings: in vivo, 0.5 h; how it was run: as §1
[42] = tested on: Zone of skin; assay: Biodistribution in ICR mouse skin at 5 to 10 uCi, iv after 1 hr; format: ADME, organism-based; settings: in vivo; how it was run: as §1

CNc1ccc(-c2cn(-c3ccc(I)cc3)nn2)cc1
Ki [1]: 4 nM

CN(C)c1ccc(-c2cn(-c3ccc(OCCO)cc3)nn2)cc1
Ki [1]: 10 nM

CN(C)c1ccc(-c2cn(-c3ccc([125I])cc3)nn2)cc1
Drug uptake [2]: 6.61 % ID/g | Drug uptake [3]: 5.32 % ID/g | Drug uptake [4]: 17 % ID/g | Drug uptake [5]: 1.35 % ID/g | Drug uptake [6]: 0.78 % ID/g | Drug uptake [7]: 1.19 % ID/g | Drug uptake [8]: 1.34 % ID/g | Drug uptake [9]: 11 % ID/g | Drug uptake [10]: 3.74 % ID/g | Drug uptake [11]: 7.22 % ID/g | Drug uptake [12]: 3.17 % ID/g | Drug uptake [13]: 8.93 % ID/g | Drug uptake [14]: 0.56 % ID/g | Drug uptake [15]: 1.66 % ID/g | Drug uptake [16]: 1.52 % ID/g | Drug uptake [17]: 1.63 % ID/g | Drug uptake [18]: 0.76 % ID/g | Drug uptake [19]: 17.4 % ID/g | Drug uptake [20]: 1.43 % ID/g | Drug uptake [21]: 1.11 % ID/g | Drug uptake [22]: 2.13 % ID/g | Drug uptake [23]: 0.71 % ID/g | logP [24]: 3.4 | Drug uptake [25]: 2.55 % ID/g | Drug uptake [26]: 3.66 % ID/g | Drug uptake [27]: 0.89 % ID/g | Drug uptake [28]: 2.84 % ID/g | Drug uptake [29]: 0.64 % ID/g | Drug uptake [30]: 1.33 % ID/g | Drug uptake [31]: 89.1 % ID/g | Drug uptake [32]: 2.49 % ID/g | Drug uptake [33]: 11.5 % ID/g | Drug uptake [34]: 0.69 % ID/g | Drug uptake [35]: 6.93 % ID/g | Drug uptake [36]: 1.21 % ID/g | Drug uptake [37]: 0.29 % ID/g | Drug uptake [38]: 0.61 % ID/g | Drug uptake [39]: 2.2 % ID/g | Drug uptake [40]: 0.36 % ID/g | Drug uptake [41]: 1.94 % ID/g | Drug uptake [42]: 1.93 % ID/g

CN(C)c1ccc(-c2cn(-c3ccc(OCCOCCOCCO)cc3)nn2)cc1
Ki [1]: 16.5 nM

CN(C)c1ccc(-c2cn(-c3ccc(OCCC[18F])cc3)nn2)cc1
Drug uptake [2]: 5.79 % ID/g | Drug uptake [3]: 3.98 % ID/g | Drug uptake [4]: 16.87 % ID/g | Drug uptake [5]: 1.29 % ID/g | Drug uptake [6]: 0.69 % ID/g | Drug uptake [7]: 0.11 % ID/g | Drug uptake [8]: 1.93 % ID/g | Drug uptake [9]: 9.62 % ID/g | Drug uptake [10]: 2.06 % ID/g | Drug uptake [11]: 6.56 % ID/g | Drug uptake [12]: 1.57 % ID/g | Drug uptake [13]: 7.65 % ID/g | Drug uptake [14]: 0.23 % ID/g | Drug uptake [15]: 0.88 % ID/g | Drug uptake [16]: 0.35 % ID/g | Drug uptake [17]: 1.91 % ID/g | Drug uptake [18]: 0.89 % ID/g | Drug uptake [19]: 15.6 % ID/g | Drug uptake [20]: 0.76 % ID/g | Drug uptake [21]: 1.03 % ID/g | Drug uptake [22]: 2.69 % ID/g | Drug uptake [23]: 0.93 % ID/g | logP [24]: 2.7 | Drug uptake [25]: 2.4 % ID/g | Drug uptake [26]: 3.68 % ID/g | Drug uptake [27]: 0.58 % ID/g | Drug uptake [28]: 3.23 % ID/g | Drug uptake [29]: 1.81 % ID/g | Drug uptake [30]: 0.75 % ID/g | Drug uptake [32]: 0.76 % ID/g | Drug uptake [33]: 9.01 % ID/g | Drug uptake [34]: 0.17 % ID/g | Drug uptake [35]: 5.06 % ID/g | Drug uptake [36]: 0.31 % ID/g | Drug uptake [37]: 1.29 % ID/g | Drug uptake [38]: 0.36 % ID/g | Drug uptake [39]: 1.41 % ID/g | Drug uptake [40]: 0.1 % ID/g | Drug uptake [41]: 2.84 % ID/g | Drug uptake [42]: 0.41 % ID/g

CN(C)c1ccc(-c2cn(-c3ccc(I)cc3)nn2)cc1
Ki [1]: 8 nM
